Screens deposited in PubChem BioAssay by several laboratories.
A selection: hits, their analogues and other compounds. The true share with any hit is near 0.26%.
Biofilm kill mix: mixtures killing C. albicans biofilm; C. albicans biofilm persisters + clotrimazole, fluorescence viability; primary screen in compound mixtures of four per well; inhibition, % at 7.6 µM; 120,000 compounds, 0.02% hits; AID 1242;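 active = inhibition above 30.3% in the primary screen of four-compound pools, then above 30% when the compound was retested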;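 note: compounds exposed to preformed 24 h biofilms for 48 h; 0% = untreated biofilm control and 100% = clotrimazole plus chlorhexidine kill blank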
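Probe or stimulus – Clotrimazole 50 µg/mL co-treatment · System – C. albicans biofilms · Schedule – 24 h biofilm formation, then 48 h compound exposure, 37 °C · Evaluation – percent inhibition of biofilm viability · Technique – 2-h Alamar Blue fluorescence, 535/590 nm excitation/emission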
TNAP inh noacc: TNAP (human) inhibition, acceptor-free conditions. inhibition, % at 20 µM. P05186. purified TNAP, CDP-star luminescence, 30 min. 200,000 compounds, 0.26% hits;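 active = tissue-nonspecific alkaline phosphatase inhibition above about 50% at 20 µM in the single-dose screen, limit read from the data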;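 note: 0% = DMSO negative control and 100% = EDTA positive control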
Target sequence (P05186 whole entry, looked up): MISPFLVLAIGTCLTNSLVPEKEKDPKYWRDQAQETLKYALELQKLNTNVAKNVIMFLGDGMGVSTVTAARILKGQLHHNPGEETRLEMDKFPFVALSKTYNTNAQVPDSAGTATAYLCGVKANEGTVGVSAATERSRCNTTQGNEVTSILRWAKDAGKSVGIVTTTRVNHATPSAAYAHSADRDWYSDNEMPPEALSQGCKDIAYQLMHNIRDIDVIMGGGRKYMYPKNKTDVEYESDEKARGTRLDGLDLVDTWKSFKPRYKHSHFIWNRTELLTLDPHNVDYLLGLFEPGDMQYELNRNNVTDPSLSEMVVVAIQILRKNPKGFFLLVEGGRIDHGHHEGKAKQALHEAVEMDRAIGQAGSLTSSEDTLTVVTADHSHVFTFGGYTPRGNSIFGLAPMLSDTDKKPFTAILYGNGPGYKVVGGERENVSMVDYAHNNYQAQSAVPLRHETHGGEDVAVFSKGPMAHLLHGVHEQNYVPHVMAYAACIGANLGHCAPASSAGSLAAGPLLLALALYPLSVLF
TNAP inh hiacc: inhibitors of human TNAP at high phosphate acceptor concentration; inhibition, % at 20 µM; P05186; purified TNAP, CDP-star luminescence, 1 M DEA; AID 1135; 200,000 compounds, 0.03% hits;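 active = over 50% inhibition of tissue-nonspecific alkaline phosphatase at 20 µM in the single-dose screen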;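 note: plate controls were DMSO wells for no effect and EDTA-quenched wells as full inhibition for full effect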
TNAP act hi DEA: increases human TNAP activity under high phosphate acceptor concentration; P05186; purified TNAP, CDP-star luminescence, 1 M DEA, 30 min; hits give high values; 0 = EDTA background, 1 = DMSO-only activity; activation factor at 20 µM; 200,000 tested, under 10 active; AID 1136;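 active = activation factor at least 2 at 20 µM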
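Test system – human TNAP · Doses – 20 µM single point · Incubation – 30 min, room temperature · Signal – luminescent substrate turnover signal · Read-out basis – activation factor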
Active calls of the source: *; x = no result given; ! = repeats disagree.

SMILES	Biofilm kill mix	TNAP inh noacc	TNAP inh hiacc	TNAP act hi DEA
C#CCn1cnc2c(cnn2-c2ccc(C)c(C)c2)c1=O	x	-0.8	5.1	0.9
CCCCN1CCc2[nH]c(=S)[nH]c(=O)c2C1	14.5	-14.6	-1.4	1
COc1cc(/C=N/N=C2/C(=O)Nc3ccccc32)cc(OC)c1O	21.0	49.4	56.0*	0.4
CC(C)c1[nH]nc2c1C(C1C=CCCC1)C(C#N)=C(N)O2 (configuration not stated)	16.1	x	x	x
Cc1cccc(-c2noc(-c3cc4ccccc4oc3=O)n2)c1	x	-1.7	1.7	1
Cc1nc2c(ncn2-c2ccccc2)c(=O)n1NC(=O)CN1CCN(C)CC1	20.9	x	x	x
O=C(N/N=C/c1cccc([N+](=O)[O-])c1)C1COc2ccccc2O1 (configuration not stated)	6.2	-4.5	0.3	1
C/C(=N\NC(=O)c1ccccc1O)C1C(=O)c2ccccc2C1=O	x	59.8*	12.2	0.9
Cc1c(NC(=O)CSc2n[nH]c(-c3ccccc3)n2)c(=O)n(-c2ccccc2)n1C	x	52.8*	3.4	1
COc1cccc(C(c2sc3nc(C)nn3c2O)N2CCc3ccccc3C2)c1 (configuration not stated)	x	-8.1	-7.0	1.1
O=C(NC(=S)Nc1cccc(NC(=O)c2ccccc2)c1)c1cccc([N+](=O)[O-])c1	19.6	3.4	3.5	1
NS(=O)(=O)c1cccc(NC(=S)NC(=O)c2cccc([N+](=O)[O-])c2)c1	14.7	69.6*	7.1	0.9
CC(C)Cc1nnc(NC(=O)CCC(=O)Nc2ccccc2F)s1	23.8	x	x	x
Cc1[nH][nH]c(=O)c1C(c1cc([N+](=O)[O-])ccc1O)c1c(C)[nH][nH]c1=O	7.3	79.3*	77.4*	0.2
Cc1c(Br)c(=O)oc2c(Br)c(O)c(O)cc12	0.8	50.0*	2.0	1
CC1(C)CC(=O)c2c(Cc3ccccc3)n[nH]c2C1	x	88.2*	-1.6	1
CN1CCCN(Cc2nc(-c3cccc(C(F)(F)F)c3)no2)CC1	16.0	-13.2	-10.8	1.1
O=C(CNS(=O)(=O)c1ccccc1)NNC(=O)C(Cl)Cl	16.6	91.6*	-5.7	1.1
O=P(O)(O)c1ccccc1OCc1ccccc1	x	15.4	-1.3	1
CNC[C@H](O)c1cccc(O)c1	13.3	-5.6	2.7	1
COc1c(O)c(O)c2oc(-c3ccccc3)cc(=O)c2c1OC	20.3	3.5	3.7	1
CC1(C)CC(=O)C(N=Nc2cccnc2)=C(O)C1	6.7	x	x	x
Cc1ccn2c(C(=O)N/N=C/c3ccc(CNC(=O)C(=O)Nc4ccc(C)c(C)c4)o3)c(C)nc2c1	10.1	-30.3	-0.3	1
CC1(C)CC(=O)c2c(-c3cccnc3)n[nH]c2C1	x	71.9*	-5.8	1.1
CCn1c(SCC(=O)c2ccc(O)c(O)c2)nnc1-c1ccc(C)cc1	x	52.7*	6.0	0.9
SMILES	Biofilm kill mix	TNAP inh noacc	TNAP inh hiacc	TNAP act hi DEA
CCCCOc1ccc(CSCCN=C(N)N)cc1	30.6*	-3.3	-6.9	1.1
Cc1ccc(Nc2nc(N)nc(CSc3nnc(-c4ccncc4)o3)n2)cc1	x	-5.6	0.8	1
N#Cc1c(NC(=O)CSc2nnc(-c3ccccc3)o2)sc2c1CCCC2	x	4.1	62.9*	0.4
O=C(O)CNC(=O)/C=C/c1ccc(Cl)cc1Cl	27.8	60.2*	1.4	1
Cc1[nH]nc2c1C(C1CC=CCC1)C(C#N)=C(N)O2 (configuration not stated)	x	72.4*	2.1	1
CCOC(=O)C1CCN(C(=O)c2cccc(NS(=O)(=O)c3ccc(F)c(F)c3)c2)CC1	8.2	-24.2	-0.2	1
COc1cc(C2C(C#N)=C(N)Oc3n[nH]c(-c4cccs4)c32)cc(OC)c1O (configuration not stated)	3.2	53.8*	38.3	0.6
C/C(N)=C(/C#N)C(=O)CSc1n[nH]c(-c2ccccc2Br)n1	x	91.9*	1.5	1
O=C(O)c1[nH]nc2c1COc1ccccc1-2	x	91.3*	0.1	1
CCCC(=O)n1nc(-c2ccc(Cl)cc2)nc1SC	x	53.2*	1.9	1
CCCCn1nnnc1NCc1ccc(N(CC)CC)cc1	x	-7.2	0.8	1
CCOc1ccc(C2CC(=O)n3nc(C45CC6CC(CC(C6)C4)C5)nc3S2)cc1OC (configuration not stated)	x	84.8*	-3.3	1
CCOC(=O)Cc1nnc(Nc2cc(C)ccc2C)c2ccccc12	18.6	-9.5	-6.0	1.1
CCCCOc1ccc(CSC(CC(=O)O)C(=O)O)cc1 (configuration not stated)	x	-1.1	6.5	0.9
Cc1ccc(C(=O)n2nc(-n3cccc3)c3c(C)cc(C)nc32)cc1	-7.6	58.0*	0.4	1
C/C(CC(=O)Nc1ccccc1Br)=N\NC(=O)C(=O)N1CCCC1	x	66.1*	3.7	1
CCC(CO)[n+]1c(C)cc(/C=C2\Sc3ccccc3N2Cc2ccccc2)cc1C (configuration not stated)	34.5*	-7.1	18.2	0.8
CC1CCCC(C)N1CC(O)COc1c(F)cc(Br)cc1F (configuration not stated)	4.9	-13.2	-2.0	1
COc1cccc(C2Nc3ccccc3C(=O)N2O)c1O (configuration not stated)	x	74.5*	1.2	1
CCc1n[nH]c2c1/C(=N\O)CC(C)(C)C2	x	3.4	-6.6	1.1
CC(C)(C)n1nc2c(c1NC(=O)c1ccccc1)CS(=O)(=O)C2	-0.5	-3.9	2.0	1
N#C/C(=C\c1ccc(O)c(O)c1)C(=O)N1CCCC1	17.0	72.6*	26.4	0.7
CCC(=O)n1nc(-c2ccc(Cl)cc2)nc1SC	-6.0	60.5*	0.3	1
O=C(COC(=O)C1(c2ccc(F)cc2)CCCC1)N1CCc2ccccc21	6.6	-9.8	-3.5	1
Cc1cc(C)c2c(-n3cccc3)nn(C)c2n1	x	-2.2	-3.7	1
SMILES	Biofilm kill mix	TNAP inh noacc	TNAP inh hiacc	TNAP act hi DEA
Cc1ccsc1/C=c1\sc2ncnn2c1=O	x	83.9*	23.5	0.8
c1ccc(-c2nc(-c3ccccn3)no2)cc1	3.6	-3.9	0.5	1
CCC(=O)n1nc(-c2cccnc2)nc1NCc1cccs1	18.1	69.0*	3.7	1
Cc1[nH][nH]c(=O)c1C(c1ccccc1[N+](=O)[O-])C(C#N)C#N (configuration not stated)	-8.6	-0.8	7.8	0.9
Nc1nc(-c2ccc3c(c2)CCO3)cs1	3.2	-16.9	-5.3	1.1
O=C(Nc1ncc2c(n1)-c1ccccc1OC2)c1ccc(F)cc1	16.3	-10.9	-4.4	1
Oc1cc2c(cc1O)C1c3ccc(O)c(O)c3OCC1(O)C2 (configuration not stated)	20.5	86.7*	33.8	0.7
O=C(CSc1nc(-c2ccccc2)nn1C(=O)c1ccccc1)Nc1cccc([N+](=O)[O-])c1	x	54.0*	0.7	1
